Only a selection was taken, and hits are over-represented in it overall.
pCIP destab: p/CIP protein destabilization; F442A p/CIP-EGFP cells, EGFP fluorescence, 16 h; decrease of EGFP signal, % at 10 µM; Q05BA5; hit rate 0.01% among 290,000; AID 1984;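 active means EGFP signal decrease of at least 30% at 10 µM or well 3 SD below plate mean, unless failing retest; inactive means the rest, including hits failing retest or dose response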
Target sequence (Q05BA5 1-1403): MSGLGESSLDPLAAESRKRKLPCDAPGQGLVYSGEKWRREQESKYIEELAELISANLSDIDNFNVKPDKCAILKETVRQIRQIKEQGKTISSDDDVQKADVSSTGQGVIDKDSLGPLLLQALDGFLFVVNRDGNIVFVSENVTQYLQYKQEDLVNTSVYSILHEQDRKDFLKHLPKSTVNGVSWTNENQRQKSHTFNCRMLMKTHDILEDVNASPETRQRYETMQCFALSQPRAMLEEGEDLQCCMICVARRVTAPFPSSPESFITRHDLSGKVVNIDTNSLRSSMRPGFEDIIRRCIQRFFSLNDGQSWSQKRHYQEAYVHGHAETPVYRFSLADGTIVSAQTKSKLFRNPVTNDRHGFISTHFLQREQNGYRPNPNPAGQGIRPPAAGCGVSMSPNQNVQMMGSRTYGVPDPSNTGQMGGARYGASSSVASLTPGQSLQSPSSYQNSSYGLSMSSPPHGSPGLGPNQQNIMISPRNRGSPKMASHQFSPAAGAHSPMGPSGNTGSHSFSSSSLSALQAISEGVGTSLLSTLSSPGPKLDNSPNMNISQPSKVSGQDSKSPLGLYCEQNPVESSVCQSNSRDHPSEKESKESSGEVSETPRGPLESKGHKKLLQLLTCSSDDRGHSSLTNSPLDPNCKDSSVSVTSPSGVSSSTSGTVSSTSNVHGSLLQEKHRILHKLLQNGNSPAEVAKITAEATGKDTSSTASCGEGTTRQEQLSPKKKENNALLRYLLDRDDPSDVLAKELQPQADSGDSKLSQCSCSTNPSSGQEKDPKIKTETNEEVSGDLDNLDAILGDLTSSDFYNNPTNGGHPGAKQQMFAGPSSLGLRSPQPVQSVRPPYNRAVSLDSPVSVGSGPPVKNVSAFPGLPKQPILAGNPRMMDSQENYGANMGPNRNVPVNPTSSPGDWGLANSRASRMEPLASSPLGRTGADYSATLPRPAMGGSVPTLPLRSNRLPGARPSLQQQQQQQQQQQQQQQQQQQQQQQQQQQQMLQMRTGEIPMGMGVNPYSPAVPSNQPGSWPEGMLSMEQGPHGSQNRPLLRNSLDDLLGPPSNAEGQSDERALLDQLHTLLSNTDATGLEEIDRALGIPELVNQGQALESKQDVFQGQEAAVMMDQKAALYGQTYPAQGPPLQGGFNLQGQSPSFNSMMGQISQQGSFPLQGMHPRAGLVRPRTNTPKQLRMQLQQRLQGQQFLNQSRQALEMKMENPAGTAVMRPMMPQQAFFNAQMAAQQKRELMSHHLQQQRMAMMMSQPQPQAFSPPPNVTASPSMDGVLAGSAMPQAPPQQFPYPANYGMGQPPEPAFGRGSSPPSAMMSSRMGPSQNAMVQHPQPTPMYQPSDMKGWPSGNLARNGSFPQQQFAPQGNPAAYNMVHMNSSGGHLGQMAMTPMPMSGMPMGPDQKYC
Dynein cargo inh: blocks dynein driven cargo transport along microtubules; 3617.4 mouse cells, GR-EGFP nuclear translocation imaging; test concentration mostly 20 µM; stimulated with dexamethasone, 1 µM; stronger effect = lower value; z-score, hits read low; hit rate 0.47% among 220,000; AID 1381;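 active means plate z-score of nuclear minus cytoplasmic receptor signal below a set negative limit, without overly bright fluorescence or cell loss, cut at about -3.5 in these data, passing the limit was not always enough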;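 further: z-score of nuclear minus cytoplasmic ring GR-EGFP intensity difference per well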
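Buffer or medium: tetracycline-free induction medium containing charcoal-stripped FBS / Reagent: dexamethasone agonist, 1.0 µM final, for 30 min / Technique: automated 10x imaging of fixed Hoechst-stained cells / Times: induction 48 h, compound 1 h, agonist 30 min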
ABCB6 inh 2: inhibitors of human ABC transporter ABCB6 | K562-ABCB6 porphyrin accumulation, flow cytometry, 1 h; stronger effect = lower value | fluorescence ratio to DMSO, % at 10 µM | hit rate 0.19% among 360,000 | AID 602162;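 active means fluorescence ratio to DMSO below 75%, the collection mean minus 3 SD; inconclusive means too few cells collected in the well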;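 further: signal is porphyrin accumulated inside mitochondria; 100% equals median channel fluorescence of DMSO control wells; lower ratio means ABCB6 inhibition with less porphyrin fluorescence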
V-ATPase pH: yeast V-ATPase proton transport regulation by pHLuorin; S. cerevisiae, pHLuorin cytosolic pH fluorescence; response, % at 10 µM; hit rate 0.37% among 350,000; AID 504577; in the data active means response mostly above about 7.3%, no sharp cut-off; inactive means mostly below about 5.4%; further: actives read high
Cl transport mod: KCC2 (human) Cl- transport modulation. B-score of Tl+ flux slope (higher = more flux/activation; lower = inhibition) at 10 µM. hit rate 2.2% among 190,000. Q9H2X9. KCC2 cells, thallium flux FluoZin-2 fluorescence. AID 1456;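 active means thallium flux slope and its plate-corrected score both differing from the plate sample mean at a set confidence after two filtering rounds, in either direction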;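 further: slope of fluorescence scaled to starting intensity during 10 to 20 s after thallium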
KCC2 sec1: confirmation of human KCC2 transport modulators; normalised thallium flux (F/F0 slope) at 10 µM; hit rate 15% among 3,700; shares compounds with Cl transport mod; AID 1713; HEK293-KCC2, thallium flux, FluoZin2 fluorescence; stronger effect = higher value;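 active means thallium flux slope above the same plate's solvent-only control mean plus 3 SD; inconclusive means the two replicate wells disagree; inactive means no significant difference from solvent-only control wells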
KCC2 bumet counter: thallium flux despite bumetanide block in KCC2 cells, secondary assay 3; hit rate 49% among 3,700; HEK293-KCC2 + bumetanide/ouabain, thallium flux FluoZin2; stronger effect = higher value; normalized thallium flux at 10 µM; shares compounds with Cl transport mod; AID 1714;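 active means thallium entry rate above the same plate's blocked-transporter control wells by more than 3 SD; inconclusive means the two repeat wells disagree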;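 further: raw slope of fluorescence over initial fluorescence between 10 and 20 s after thallium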
KCC2 secondary2: confirmation of human KCC2 transport modulators; hit rate 23% among 3,700; normalized thallium flux at 10 µM; shares compounds with Cl transport mod; HEK293-KCC2, thallium flux FluoZin2 fluorescence; actives lie on both sides; F/F0 rise rate, 10–20 s post-thallium; AID 1715;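 active means thallium flux slope more than 3 SD above or below the plate's solvent-only control mean, mostly below; inconclusive means the two repeat wells disagreed; inactive means no significant shift from solvent-only controls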;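 further: raw slope with 0.1% DMSO as baseline and bumetanide as block control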
HEK counter1: acts in parental HEK cells, KCC2 counter-screen; thallium flux rate (normalised fluorescence) at 10 µM; hit rate 46% among 3,700; shares compounds with Cl transport mod; HEK293 parental cells, thallium flux FluoZin2, ouabain; baseline-ratio fluorescence slope, 10–20 s after thallium;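 active means thallium flux rate significantly above the same plate's solvent-only control wells, beyond their mean plus 3 SD; inconclusive means the two replicate wells gave conflicting results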
KCC2 retest ouab: KCC2 (human) modulation, ouabain retest. shares compounds with Cl transport mod. hit rate 48% among 3,700. raw Tl+ flux slope (below DMSO = inhibition, above = activation) at 10 µM. HEK293-KCC2, thallium flux FluoZin2 fluorescence; bidirectional: low = inhibitor, high = activator;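 active means thallium flux slope beyond 3 SD from same-plate DMSO control mean in most replicates, usually higher, sometimes lower; inconclusive means repeat tests gave conflicting results; inactive means no significant difference from controls in most replicates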;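 further: slope of initial-normalized fluorescence between seconds 10 and 20 after thallium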
HEK293 Tl flux2: parental HEK flux effect, counter-screen 2; hit rate 33% among 3,700; AID 1718; thallium flux slope at 10 µM; shares compounds with Cl transport mod; HEK293 parental, thallium flux FluoZin-2 fluorescence slope;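 active means thallium flux slope above the same plate's solvent-control mean plus 3 SD in both duplicate wells; inconclusive means duplicate wells that disagreed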;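 further: run without ouabain in cells lacking the KCC2 cotransporter; slope of fluorescence scaled to its starting value between 10 and 20 s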
Active calls of the source: *; ? = inconclusive; / = not tested or not shown.

SMILES | pCIP destab | Dynein cargo inh | ABCB6 inh 2 | V-ATPase pH | Cl transport mod | KCC2 sec1 | KCC2 bumet counter | KCC2 secondary2 | HEK counter1 | KCC2 retest ouab | HEK293 Tl flux2
Oc1oc(-c2ccccc2)nc1/C=N/c1nccs1 | 2 | 0.14 | 103 | 5 | 14* | 0.016* | 0.082* | 0.032 | 0.017* | 0.044* | 0.012*
CC1C(=O)N2CCCc3cc(NS(=O)(=O)c4ccccc4)cc1c32 (stereo not given) | / | / | 96 | -3 | / | / | / | / | / | / | /
COc1ccc2c(C)cc(=S)[nH]c2c1 | -2 | 0.088 | 101 | -4 | 8* | 0.017 | 0.015* | 0.03 | 0.013* | 0.019 | 0.014*
NC(=S)N=Nc1c(O)[nH]c2ccccc12 | 2 | -0.65 | 98 | -5 | 0.94 | / | / | / | / | / | /
COc1ccc(S(=O)(=O)NC(CC(=O)NCCc2ccccc2)c2ccco2)cc1 (stereo not given) | 7 | -0.67 | 101 | 1 | / | 0.0071 | 0.0061 | 0.034 | 0.0082 | ? | 0.01
O=C(O)/C(=C\c1ccc(Cl)c([N+](=O)[O-])c1)c1ccc(S(=O)(=O)N2CCCCC2)s1 | -13 | -0.87 | 101 | 3 | -7.8* | 0.0087 | 0.0063 | 0.03 | 0.0072 | 0.011* | 0.011
COCCNC(=O)CSc1ccc(C)cc1 | -10 | -0.52 | 106 | -3 | -0.46 | / | / | / | / | / | /
Cc1nnc(SCC(=O)N2CCN(c3ccccc3)CC2)n(N)c1=O | 3 | -0.39 | 99 | 0 | -0.84 | / | / | / | / | / | /
O=C(Nc1nnc([C@H]2C[C@H](O)[C@@H](CO)O2)s1)c1cccc(OC(F)(F)F)c1 | / | / | 96 | / | / | / | / | / | / | / | /
O=C(CCCNC(=O)/C(=C/c1ccc(F)cc1)NC(=O)c1ccccc1)OCc1ccccc1 | -5 | -0.062 | 101 | 3 | -3.2* | 0.0075 | 0.0043 | 0.034 | 0.0067 | 0.018* | 0.01
CCC(=O)NC(=S)Nc1ccccc1C(=O)OC | 1 | 0.54 | 100 | -1 | 0.72 | / | / | / | / | / | /
Cc1[nH]c(C)c(S(=O)(=O)N2CCCCC2)c1C(=O)N1CCCCC1 | -1 | / | 100 | 1 | / | / | / | / | / | / | /
O=C(Nc1ccc(S(=O)(=O)Nc2ncccn2)cc1)C1=NN(c2ccccc2)C(=O)CC1 | 5 | -1.1 | 103 | -4 | -1.1 | / | / | / | / | / | /
O=C(CCc1nc2ccccc2c(=O)[nH]1)Nc1cc(Cl)ccc1N1CCCC1 | / | / | 101 | -4 | / | / | / | / | / | / | /
O=C(Nc1ccccc1F)c1ccc(CSc2ccccc2)o1 | 5 | -0.7 | 99 | -2 | -5.1* | 0.0087 | 0.0058 | 0.025* | 0.006 | 0.013* | 0.0091
COCCNC(=O)C1(C)CCCN(Cc2cc(-c3ccccc3)n(C)n2)C1 (stereo not given) | / | / | 94 | / | / | / | / | / | / | / | /
Cc1c(C(=O)NCc2ccccc2C(F)(F)F)sc(=O)n1Cc1ccccc1C#N | / | / | 101 | / | / | / | / | / | / | / | /
CC1(C)CC(=O)c2cc(NC(=O)c3ccc(F)cc3)c(=O)oc2C1 | -20 | 0.22 | 105 | 1 | 0.067 | / | / | / | / | / | /
CCN=c1scc(-c2ccc(F)cc2)n1/N=C/c1ccccn1 | -34 | 0.9 | 86 | 2 | -5.7* | 0.0052 | 0.0044 | 0.023* | ? | 0.014* | 0.011
O=C(NC(=S)N1CCN(C/C=C/c2ccccc2)CC1)c1c(F)cccc1F | -4 | -0.69 | 101 | 0 | 6.8* | 0.018* | 0.042* | 0.03 | 0.015* | ? | ?
O=C(NC(=S)Nc1cccc2cccnc12)c1cccs1 | 6 | 0.25 | 116 | -2 | 2.8* | 0.0076 | 0.0096* | 0.032 | ? | ? | 0.0098
CC(=O)CC1c2cc(F)ccc2C=C(c2ccsc2)N1c1ccc(-c2ccc(C(N)=O)cc2)cc1 (stereo not given) | / | / | 100 | / | / | / | / | / | / | / | /
CC1=C(C(=O)OCCOc2ccccc2)C(c2ccsc2)NC(=O)N1C (stereo not given) | 2 | 0.66 | 92 | 0 | -6.6* | 0.0084 | 0.006 | 0.03* | 0.0038 | 0.016* | 0.011
CCc1ccc(S(=O)(=O)NCCc2csc(-c3ccccc3)n2)s1 | 12 | 1.9 | 89 | 1 | -1.8 | / | / | / | / | / | /
Cc1ccc2nc(N/C(=N/S(=O)(=O)c3ccc(F)cc3)c3ccccc3)sc2c1 | 0 | -1.5 | 93 | -6 | 4.5* | 0.0095 | 0.0067 | 0.031 | ? | 0.019 | ?
SMILES | pCIP destab | Dynein cargo inh | ABCB6 inh 2 | V-ATPase pH | Cl transport mod | KCC2 sec1 | KCC2 bumet counter | KCC2 secondary2 | HEK counter1 | KCC2 retest ouab | HEK293 Tl flux2
CCCCNC(=S)N=Nc1c(O)[nH]c2ccccc12 | -6 | -1.1 | 93 | -2 | 25* | ? | 0.049* | ? | 0.035* | 0.04* | 0.025*
CC1CN(C(=O)CSc2nnc(CNC(=O)c3ccc(S(=O)(=O)N(C)C)cc3)o2)CC(C)O1 (stereo not given) | -2 | / | 97 | -2 | / | / | / | / | / | / | /
Clc1nssc1=Nc1ccc(Br)cc1 | 0 | -0.82 | 95 | 1 | -0.97 | / | / | / | / | / | /
COC(=O)c1c(NC(=O)CN(C)CC(=O)Nc2ccc(C)cc2)sc2c1CCC(C)C2 (stereo not given) | / | / | 92 | -1 | / | / | / | / | / | / | /
Cc1onc(-c2ccccc2)c1C(=O)NC(=S)Nc1sc2c(c1C#N)CCC(C)C2 (stereo not given) | -2 | 0.94 | 98 | 0 | 21* | ? | 0.058* | ? | 0.024* | 0.037* | 0.025*
CCOC(=O)C(CC)(CCC(=O)O)c1csc(Nc2ccc(C)cc2)n1 (stereo not given) | 2 | -0.092 | 103 | 1 | -2.9* | 0.017 | 0.0045 | 0.029 | 0.006* | 0.014 | 0.0096
CCC(C(=O)Nc1ccsc1C(=O)OC)c1ccccc1 (stereo not given) | -9 | -0.1 | 97 | 5 | -3.2* | 0.009 | 0.0056 | 0.035 | ? | ? | 0.011
CC(Oc1ccc(Cl)cc1Cl)c1ccnc(N)n1 (stereo not given) | 25 | 0.66 | 96 | 2 | -2.9* | 0.0076 | 0.0046 | 0.028 | 0.007 | 0.018 | 0.0094
C[C@@H]1CN([C@H](C)CO)C(=O)CCCn2nncc2CO[C@H]1CN(C)S(=O)(=O)c1ccc(Oc2ccccc2)nc1 | / | / | 97 | 0 | / | / | / | / | / | / | /
CCc1ccc2[nH]c3nc(SCC(=O)NNC(=O)c4ccc(C(C)(C)C)cc4)nnc3c2c1 | 2 | 0.036 | 99 | 3 | / | / | / | / | / | / | /
CCn1nc(C(=O)OCC(=O)c2ccc(F)cc2)c2ccccc2c1=O | 10 | -0.21 | 104 | -1 | -5.4* | 0.0061 | 0.0043 | 0.027 | ? | ? | 0.0092
